According to ChEMBL document CHEMBL1153570, “Synthesis and antitubercular screening of imidazole derivatives” (2009):
Converted amounts (≈) assume the structure as drawn.

What was measured:
Format in all cases: functional
[1] = system: Mycobacterium tuberculosis; assay: Antimycobacterial activity against Mycobacterium tuberculosis H37Ra after 5 days by microplate alamar blue assay; conditions: 120 h
How it was run: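 Log-phase M. tuberculosis H37Ra diluted to final OD550 0.05 in Sauton's medium. Compounds in DMSO, twofold dilutions from […]. Incubated at 37 °C/5% CO2 for 5 days, alamar blue added on day 5, incubated overnight. Fluorescence read-out.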

[2] = system: Mycobacterium tuberculosis; assay: Antimycobacterial activity against Mycobacterium tuberculosis H37Rv by agar microdilution assay
How it was run: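 H37Rv from L–J medium suspended in 0.85% saline with 0.05% Tween-80. Twofold compound dilutions in OADC-supplemented 7H10 agar slants, preincubated 24 h at 37 °C, then streaked with 5 × 10⁴ bacilli per tube. Incubated at 37 °C and growth read after 30 days against drug-free controls. MIC taken as the concentration giving complete inhibition of colonies.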

[3] = system: Mycobacterium tuberculosis; assay: Antitubercular activity against Mycobacterium tuberculosis H37Rv after 5 to 8 days by BACTEC radiometric assay
How it was run: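 H37Rv from L–J slants homogenized with glass beads and adjusted to McFarland 1. Primary inoculum grown in BACTEC 12B vial to GI 500–700, then 0.1 ml added to 4 ml 12B broth containing compound. A 1:100-inoculum control vial was included. Incubated at 37 °C with daily GI readings; read one more day after the 1:100 control reached GI 30.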

Compound | MIC [1] | MIC [2] | MIC [3]
c1ccc(Cn2cnc3ccccc32)cc1 | > 12.5 µg/mL | > 12.5 µg/mL | 
Clc1ccc(Cn2ccnc2)cc1Cl | > 12.5 µg/mL |  | 
CCCCCCNC(=O)Cn1ccnc1 | 25 µg/mL (≈ 119 µM) | > 12.5 µg/mL | 
CCOC(=O)CCn1ccnc1 |  | > 12.5 µg/mL | 
c1cn(CCCCCn2ccnc2)cn1 | > 12.5 µg/mL | > 12.5 µg/mL | 
CCOC(=O)Cn1ccnc1 | > 12.5 µg/mL | > 6.25 µg/mL | 
C=CCc1cnc(CCC)n1CCCn1ccnc1CCC | > 12.5 µg/mL | 25 µg/mL (≈ 83.2 µM) | 
c1cn(CCCn2ccnc2)cn1 | > 12.5 µg/mL | > 12.5 µg/mL | 
CCCc1nccn1C(CC(=O)OCC)C1O[C@H]2OC(C)(C)O[C@H]2[C@@H]1OC (stereo not given in full) | 25 µg/mL (≈ 65.4 µM) | 25 µg/mL (≈ 65.4 µM) | 
CCCCCCCNC(=O)Cn1ccnc1 | > 12.5 µg/mL | > 12.5 µg/mL | 
CCCCNC(=O)Cn1ccnc1 | > 12.5 µg/mL | > 12.5 µg/mL | 
OCCn1ccnc1 | > 12.5 µg/mL | > 12.5 µg/mL | 
CCOC(=O)CC(C1O[C@H]2OC(C)(C)O[C@H]2[C@@H]1OC)n1ccnc1 (stereo not given in full) | 25 µg/mL (≈ 73.4 µM) | 25 µg/mL (≈ 73.4 µM) | 
c1ccc(CNCCn2ccnc2)cc1 | 12.5 µg/mL (≈ 62.1 µM) | 12.5 µg/mL (≈ 62.1 µM) | 
CCOC(=O)CC(C1O[C@H]2OC(C)(C)O[C@H]2[C@@H]1OCc1ccccc1)n1ccnc1 (stereo not given in full) | 50 µg/mL (≈ 120 µM) | 50 µg/mL (≈ 120 µM) | 
CCCc1nccn1CCCn1ccnc1CCC | > 12.5 µg/mL |  | 6.25 µg/mL (≈ 24 µM)
O=C(Cn1ccnc1)NCc1ccccc1 | > 12.5 µg/mL | > 12.5 µg/mL | 
CCCc1nccn1C(CC(=O)OCC)C1O[C@H]2OC(C)(C)O[C@H]2[C@@H]1OCc1ccccc1 (stereo not given in full) | 50 µg/mL (≈ 109 µM) | 50 µg/mL (≈ 109 µM) | 
Clc1ccc(Cn2cnc3ccccc32)cc1Cl | > 12.5 µg/mL | > 12.5 µg/mL | 
CC[C@@H](CO)NCCN[C@@H](CC)CO [ETHAMBUTOL] | 1.5 µg/mL (≈ 7.34 µM) | 1.5 µg/mL (≈ 7.34 µM) | 
NNC(=O)c1ccncc1 [ISONIAZID] | 0.65 µg/mL (≈ 4.74 µM) | 0.65 µg/mL (≈ 4.74 µM) | 
